Data on one substance can be found in paper PMC4166030 (Bioconjugate Chemistry, 2014).

For the data set, the system named is KRAS2 G12D RNA. Put plainly: CD thermal melting of TO-PNA-peptide:RNA duplexes. In kind it is binding. The gist of the method:
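Gel-purified synthetic RNA 20mers were annealed with the test compound at 1 μM each (final) in sodium phosphate, 1.0 M NaCl, 5 mM EDTA, pH 7.2, by heating at 95 °C for 10 min and then cooling for 10 min. CD at 265 nm was tracked over a 25→95 °C ramp at 0.5 °C/min, with baseline slopes subtracted. Tm was taken as the first-derivative maximum (two-state model); n = 3, ± SD.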

For the substance “GCCATOTCAGCTCC-AEEA-D(Cys-Ser-Lys-Cys) (disulfide) [TO2]”, the “Tm decrease relative to TO1 (12mer) KRAS2 G12D duplex” value is 2 °C.
